ChEMBL document CHEMBL4689842, “EUbOPEN Chemogenomics Library wave 1” (2021)

System: HEK-293T
Test: Multiplex assay against HEK293T;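 as to Population Tubulin-Different-Phenotype (%): share of the cells with healthy nuclei that show this phenotype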
Format: toxicity, cell-based
Conditions: human
Outline: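 Hoechst33342, BioTracker Green Microtubule Cytoskeleton Dye, MitoTracker Red and Annexin V Alexa Fluor 680 were added to live cells at seeding, and imaging on a CQ1 microscope at 37°C and 5% CO2 followed compound addition. Gating by CellPathfinder machine learning separated cells into Hoechst high-intensity objects or normal cells, then normal cells into healthy, pyknosed or fragmented nuclei, then pyknosed cells into mitotic or apoptotic. Per cents of healthy-nucleus cells are reported for the tubulin, mitochondrial-mass and membrane-permeability phenotypes.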

[1] = 12 h, 1 µM, compound concentration 1 uM, replicate 1
[2] = 12 h, 1 µM, compound concentration 1 uM, replicate 2
[3] = 12 h, 10 µM, compound concentration 10 uM, replicate 1
[4] = 12 h, 10 µM, compound concentration 10 uM, replicate 2
[5] = 24 h, 1 µM, compound concentration 1 uM, replicate 1
[6] = 24 h, 1 µM, compound concentration 1 uM, replicate 2
[7] = 24 h, 10 µM, compound concentration 10 uM, replicate 1
[8] = 24 h, 10 µM, compound concentration 10 uM, replicate 2

Which “Population Apoptotic (%)” value [1] does the source give for `CC[C@@H]1C(=O)N(C)c2cnc(Nc3ccc(C(=O)NC4CCN(C)CC4)cc3OC)nc2N1C1CCCC1` [BI-2536] here?
The value was 15%.

What about the “Population Fragmented Nuclei (%)” value [1] of the same molecule?
Its value is 15%.

And the “Population Healthy Nuclei (%)” value [1]?
The value was 61%.

What about the “Population Hoechst High Intensity Objects (%)” value [1] of the same molecule?
Its value is 12%.

And the “Population Membrane Permeable-Phenotype (%)” value [1]?
The value was 12%.

And the “Population Mitochondria Different-Phenotype (%)” value [1]?
Its value is 10%.

And the “Population Mitotic Cells (%)” value [1]?
The value was 84%.

What about the “Population Normal (%)” value [1] of the same molecule?
Its value is 87%.

And the “Population Pyknosed Nuclei (%)” value [1]?
Its value is 22%.

What about the “Population Tubulin-Different-Phenotype (%)” value [1] of the same molecule?
The value was 14%.

What about the “Total Cell Count” value [1] of the same molecule?
The value was 578.

What about the “Population Apoptotic (%)” value [2] of the same molecule?
Its value is 12%.

And the “Population Fragmented Nuclei (%)” value [2]?
The value was 3%.

What about the “Population Healthy Nuclei (%)” value [2] of the same molecule?
Its value is 82%.

What about the “Population Hoechst High Intensity Objects (%)” value [2] of the same molecule?
Its value is 2%.

And the “Population Membrane Permeable-Phenotype (%)” value [2]?
The value was 7%.

What about the “Population Mitochondria Different-Phenotype (%)” value [2] of the same molecule?
The value was 28%.

What about the “Population Mitotic Cells (%)” value [2] of the same molecule?
The value was 87%.

And the “Population Normal (%)” value [2]?
Its value is 97%.

And the “Population Pyknosed Nuclei (%)” value [2]?
Its value is 13%.

And the “Population Tubulin-Different-Phenotype (%)” value [2]?
Its value is 41%.

And the “Total Cell Count” value [2]?
Its value is 1166.

What about the “Population Apoptotic (%)” value [3] of the same molecule?
Its value is 32%.

What about the “Population Fragmented Nuclei (%)” value [3] of the same molecule?
The value was 17%.

What about the “Population Healthy Nuclei (%)” value [3] of the same molecule?
The value was 59%.

What about the “Population Hoechst High Intensity Objects (%)” value [3] of the same molecule?
Its value is 11%.

What about the “Population Membrane Permeable-Phenotype (%)” value [3] of the same molecule?
The value was 17%.

And the “Population Mitochondria Different-Phenotype (%)” value [3]?
The value was 40%.

What about the “Population Mitotic Cells (%)” value [3] of the same molecule?
The value was 67%.

And the “Population Normal (%)” value [3]?
The value was 88%.

And the “Population Pyknosed Nuclei (%)” value [3]?
Its value is 23%.

What about the “Population Tubulin-Different-Phenotype (%)” value [3] of the same molecule?
The value was 90%.

And the “Total Cell Count” value [3]?
The value was 497.

What about the “Population Apoptotic (%)” value [4] of the same molecule?
The value was 12%.

And the “Population Fragmented Nuclei (%)” value [4]?
Its value is 4%.

What about the “Population Healthy Nuclei (%)” value [4] of the same molecule?
Its value is 81%.

And the “Population Hoechst High Intensity Objects (%)” value [4]?
The value was 3%.

And the “Population Membrane Permeable-Phenotype (%)” value [4]?
The value was 24%.

And the “Population Mitochondria Different-Phenotype (%)” value [4]?
Its value is 43%.

What about the “Population Mitotic Cells (%)” value [4] of the same molecule?
Its value is 87%.

And the “Population Normal (%)” value [4]?
Its value is 96%.

What about the “Population Pyknosed Nuclei (%)” value [4] of the same molecule?
Its value is 13%.

And the “Population Tubulin-Different-Phenotype (%)” value [4]?
The value was 98%.

And the “Total Cell Count” value [4]?
The value was 911.

What about the “Population Apoptotic (%)” value [5] of the same molecule?
The value was 14%.

And the “Population Fragmented Nuclei (%)” value [5]?
The value was 14%.

And the “Population Healthy Nuclei (%)” value [5]?
The value was 62%.

What about the “Population Hoechst High Intensity Objects (%)” value [5] of the same molecule?
The value was 12%.

What about the “Population Membrane Permeable-Phenotype (%)” value [5] of the same molecule?
The value was 5%.

And the “Population Mitochondria Different-Phenotype (%)” value [5]?
The value was 12%.

What about the “Population Mitotic Cells (%)” value [5] of the same molecule?
The value was 85%.

And the “Population Normal (%)” value [5]?
The value was 87%.

What about the “Population Pyknosed Nuclei (%)” value [5] of the same molecule?
Its value is 23%.

What about the “Population Tubulin-Different-Phenotype (%)” value [5] of the same molecule?
Its value is 19%.

And the “Total Cell Count” value [5]?
The value was 553.

What about the “Population Apoptotic (%)” value [6] of the same molecule?
Its value is 6%.

What about the “Population Fragmented Nuclei (%)” value [6] of the same molecule?
Its value is 2%.

And the “Population Healthy Nuclei (%)” value [6]?
Its value is 66%.

And the “Population Hoechst High Intensity Objects (%)” value [6]?
Its value is 4%.

And the “Population Membrane Permeable-Phenotype (%)” value [6]?
Its value is 2%.

And the “Population Mitochondria Different-Phenotype (%)” value [6]?
Its value is 22%.

What about the “Population Mitotic Cells (%)” value [6] of the same molecule?
The value was 93%.

And the “Population Normal (%)” value [6]?
Its value is 95%.

What about the “Population Pyknosed Nuclei (%)” value [6] of the same molecule?
The value was 31%.

What about the “Population Tubulin-Different-Phenotype (%)” value [6] of the same molecule?
Its value is 48%.

And the “Total Cell Count” value [6]?
The value was 1114.

And the “Population Apoptotic (%)” value [7]?
The value was 39%.

What about the “Population Fragmented Nuclei (%)” value [7] of the same molecule?
Its value is 17%.

What about the “Population Healthy Nuclei (%)” value [7] of the same molecule?
Its value is 57%.

And the “Population Hoechst High Intensity Objects (%)” value [7]?
Its value is 12%.

And the “Population Membrane Permeable-Phenotype (%)” value [7]?
The value was 7%.

What about the “Population Mitochondria Different-Phenotype (%)” value [7] of the same molecule?
Its value is 80%.

And the “Population Mitotic Cells (%)” value [7]?
The value was 60%.

And the “Population Normal (%)” value [7]?
Its value is 87%.

And the “Population Pyknosed Nuclei (%)” value [7]?
The value was 25%.

What about the “Population Tubulin-Different-Phenotype (%)” value [7] of the same molecule?
The value was 93%.

And the “Total Cell Count” value [7]?
Its value is 510.

And the “Population Apoptotic (%)” value [8]?
The value was 11%.

And the “Population Fragmented Nuclei (%)” value [8]?
The value was 11%.

And the “Population Healthy Nuclei (%)” value [8]?
The value was 62%.

What about the “Population Hoechst High Intensity Objects (%)” value [8] of the same molecule?
The value was 3%.

What about the “Population Membrane Permeable-Phenotype (%)” value [8] of the same molecule?
The value was 8%.

And the “Population Mitochondria Different-Phenotype (%)” value [8]?
Its value is 59%.

And the “Population Mitotic Cells (%)” value [8]?
Its value is 88%.

What about the “Population Normal (%)” value [8] of the same molecule?
The value was 96%.

What about the “Population Pyknosed Nuclei (%)” value [8] of the same molecule?
Its value is 26%.

And the “Population Tubulin-Different-Phenotype (%)” value [8]?
The value was 97%.

What about the “Total Cell Count” value [8] of the same molecule?
Its value is 1005.
